hERG rescue – hERG (human) protection from proarrhythmic block. Q12809. CHO-hERG, FluxOR thallium flux, dofetilide IC70 present. activation (rescue from dofetilide block), less the hit threshold, % at 10 µM. hit rate 0.51% among 310,000. AID 1511;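 active means activation above the mean of controls blocked by dofetilide plus 5 SD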;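 further: thallium influx through hERG after potassium depolarization seen as dye fluorescence rise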
KCNK9 block – human KCNK9 channel inhibition. Q9NPC2. HEK293 KCNK9, FluxOR thallium flux fluorescence; active compounds read low. B-score at 10 µM. hit rate 1.2% among 310,000;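 active means ratio B-score over 3 SD below the library mean, with starting fluorescence within 5 SD of its mean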;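 further: negative B-score means less thallium flux so channel inhibition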
KCNQ1 act – potentiators or activators of human KCNQ1 potassium channel. AID 2648. P51787. hit rate 0.35% among 310,000. B-score at 10 µM. CHO-K1 KCNQ1, thallium flux FluxOR fluorescence; active compounds read high;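 active means fluorescence ratio B-score, a plate-corrected score, at least three library SD, with initial intensity B-score within 5 SD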
Target sequence (P51787 whole entry, looked up): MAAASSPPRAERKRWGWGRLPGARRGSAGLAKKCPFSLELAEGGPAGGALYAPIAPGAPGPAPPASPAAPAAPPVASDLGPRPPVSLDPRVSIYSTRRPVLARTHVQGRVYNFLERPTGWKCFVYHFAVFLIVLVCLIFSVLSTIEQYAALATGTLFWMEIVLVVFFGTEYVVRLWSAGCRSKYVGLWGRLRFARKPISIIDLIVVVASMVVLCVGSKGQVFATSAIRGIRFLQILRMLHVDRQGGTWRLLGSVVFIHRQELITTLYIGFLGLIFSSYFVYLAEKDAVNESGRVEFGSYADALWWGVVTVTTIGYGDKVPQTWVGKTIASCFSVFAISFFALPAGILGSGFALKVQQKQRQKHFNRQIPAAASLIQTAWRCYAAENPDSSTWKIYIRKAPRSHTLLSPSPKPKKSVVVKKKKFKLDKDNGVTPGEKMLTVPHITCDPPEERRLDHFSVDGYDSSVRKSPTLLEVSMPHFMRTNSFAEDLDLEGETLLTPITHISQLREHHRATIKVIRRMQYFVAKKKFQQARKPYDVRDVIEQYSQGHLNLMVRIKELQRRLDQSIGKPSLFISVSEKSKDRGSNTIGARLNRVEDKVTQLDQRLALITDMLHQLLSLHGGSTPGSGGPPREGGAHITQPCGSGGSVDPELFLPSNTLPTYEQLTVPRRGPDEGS
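System: CHO-K1 cells stably expressing KCNQ1 / Medium: assay buffer for compound exposure, DMSO matched across wells / Reagent: thallium- and potassium-containing depolarizing buffer / Compound: one concentration, matched DMSO / Incubation: 20 min compound pretreatment at room temperature / Measured by: kinetic FluxOR fluorescence, 10 s baseline plus 110 s post-stimulus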
KCNK3 inh – human KCNK3 channel inhibition, primary screen; O14649; CHO-KCNK3 thallium flux, FluxOR fluorescence; active compounds read low; B-score at 10 µM; hit rate 0.84% among 340,000;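 active means B-score under library mean minus 4 SD, starting fluorescence ratio at most library mean plus 5 SD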;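 further: more negative B-score means stronger inhibition of thallium flux through KCNK3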
Kir21 block – blocks the mouse Kir2.1 inward-rectifier potassium channel; AID 1672; P35561; hit rate 0.85% among 310,000; B-score at 10 µM; HEK293-Kir2.1, FluxOR thallium flux fluorescence; active compounds read low;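 active means fluorescence ratio B-score at or below minus 3 SD of library scores, with starting-brightness B-score within 2 SD, cut at about -4.2 in these data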;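 further: channel flux triggered by added potassium and thallium sulfate stimulus; B-score of peak minus minimum fluorescence over baseline after thallium stimulus; more negative B-score means stronger Kir2.1 block with less thallium influx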
KCNQ1 block – inhibitors of human KCNQ1 potassium channel. P51787. CHO-K1 KCNQ1, FluxOR thallium flux fluorescence; active compounds read high. B-score at 10 µM. hit rate 1.3% among 310,000. AID 2642;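 active means compounds whose thallium flux B-score, printed positive for inhibition, exceeds three library SD while starting fluorescence stays within three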;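 further: channel opened by potassium depolarization with thallium stimulus after 20 min compound exposure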
An asterisk follows results filed as active. This is a sample that favours compounds with a hit; in the whole collection about 3.7% have one here.

`CCN1CCN(Cc2c(O)ccc3c2O/C(=C\C=C\c2ccccc2OC)C3=O)CC1` gave hERG rescue -31.4, KCNK9 block inactive, KCNQ1 act inactive, KCNK3 inh inactive, Kir21 block -10.5 and KCNQ1 block 6*.
Screening O=C(/C=C/c1ccc([N+](=O)[O-])cc1)OCC(=O)N1c2ccccc2Sc2ccccc21 returned hERG rescue -9.5, KCNK9 block inactive, KCNQ1 act inactive, KCNK3 inh inactive, Kir21 block -0.45 and KCNQ1 block inactive.
Screening S=c1[nH]nc(Cc2ccc(Br)cc2)n1/N=C/c1ccc(Cl)cc1 returned hERG rescue 16.1*, KCNK9 block inactive, KCNQ1 act inactive, KCNK3 inh inactive, Kir21 block 0.19 and KCNQ1 block inactive.
For COc1cccc(OCC(O)CN2CCc3ccccc3C2)c1 (centres undefined) the results were hERG rescue -4.3, KCNK9 block inactive, KCNQ1 act inactive, KCNK3 inh inactive, Kir21 block -0.16 and KCNQ1 block inactive.
Screening COC(=O)C1=NN(C(=O)c2ccc(C)cc2)C(O)(c2ccc(Cl)cc2)C1 (centres undefined) returned hERG rescue 50.2*, KCNK9 block inactive, KCNQ1 act 37*, Kir21 block -0.43 and KCNQ1 block inactive.
`O=C(N/N=C\c1ccc(-c2ccccc2[N+](=O)[O-])o1)C1COc2cc3ccccc3cc2O1` (centres undefined) gave hERG rescue -7.8, KCNK9 block inactive, KCNQ1 act inactive, KCNK3 inh inactive, Kir21 block -1.54 and KCNQ1 block inactive.
`CN(Cc1ccccc1)C(=O)COC(=O)c1cc(=O)[nH]c2ccccc12` gave KCNK3 inh inactive.
For COc1ccc(CCNC(=O)c2cc(C(=O)c3cc(Cl)ccc3O)cn(CCc3ccc(OC)cc3)c2=O)cc1 the results were hERG rescue -21.6, KCNK9 block inactive, KCNQ1 act inactive, KCNK3 inh inactive, Kir21 block 0.36 and KCNQ1 block 8*.
For COc1ccc(OCC(=O)Nc2ccc(OC)c(S(=O)(=O)N3CCCCC3)c2)cc1 the results were hERG rescue -11.8, KCNK9 block inactive, KCNQ1 act inactive, KCNK3 inh inactive, Kir21 block 0.76 and KCNQ1 block inactive.
`O=C1NC(c2cccc(Cl)c2)Oc2ccccc21` (centres undefined) gave hERG rescue 6.3*, KCNK9 block inactive, KCNQ1 act inactive, KCNK3 inh inactive, Kir21 block 0.55 and KCNQ1 block inactive.
`COC(=O)C1=C(C(=O)OC)[C@@H]2N(Cc3ccccc3)c3ccccc3[C@@]23C[C@@H](C(=O)OC)N(C(=O)CC(C)C)C3=N1` gave hERG rescue -3.6, KCNK9 block -7.87*, KCNQ1 act inactive, KCNK3 inh inactive, Kir21 block -0.41 and KCNQ1 block inactive.
`CCOC(=O)c1c(NC(=O)CSc2nc3cccnc3n2C)sc(C(C)=O)c1C` gave hERG rescue -5.2, KCNK9 block inactive, KCNQ1 act inactive, KCNK3 inh -10.3*, Kir21 block -0.5 and KCNQ1 block inactive.
O=C(NCc1ccccc1)C1COc2ccccc2O1 (centres undefined) was read as hERG rescue -6.7, KCNK9 block inactive, KCNQ1 act inactive, KCNK3 inh inactive, Kir21 block 0.19 and KCNQ1 block inactive.
Screening Cc1occc1C(=O)NNC(=S)NC(=O)COc1ccc(Cl)cc1Cl returned hERG rescue 61.8*, KCNK9 block inactive, KCNQ1 act 75*, KCNK3 inh inactive, Kir21 block -0.99 and KCNQ1 block inactive.
`COc1ccc(OC)c(S(=O)(=O)N2CCN(C(=O)c3cc(C4CC4)nn3-c3ccccc3)CC2)c1` gave KCNK3 inh inactive.
Cc1c(CCC(=O)NCCCN2CCCC2=O)c(=O)oc2c(C)c(O)ccc12 was read as hERG rescue -7.2, KCNK9 block inactive, KCNQ1 act inactive, KCNK3 inh inactive, Kir21 block 1.47 and KCNQ1 block inactive.
Screening CCN(CC)CCNC(=O)c1ccc(NC(=O)c2ccc(F)cc2)cc1 returned hERG rescue -14.8, KCNK9 block inactive, KCNQ1 act inactive, KCNK3 inh inactive, Kir21 block 1.6 and KCNQ1 block inactive.
Screening CC(NC(=O)NC1CCCCC1)c1ccccc1 (centres undefined) returned hERG rescue 7.3*, KCNK9 block inactive, KCNQ1 act inactive, KCNK3 inh inactive, Kir21 block 0.55 and KCNQ1 block inactive.
`Cc1ccc2nc(N(CCCN(C)C)C(=O)c3cc(-c4cccs4)nc4ccccc34)sc2c1` gave hERG rescue -30.8, KCNK9 block inactive, KCNQ1 act inactive, KCNK3 inh inactive, Kir21 block -1.16 and KCNQ1 block 8*.
CCOC(=O)C(Cc1ccc(OC)c([N+](=O)[O-])c1)NC(=O)CCC(=O)Nc1ccc(OC)cc1 (centres undefined) was read as hERG rescue -1.9, KCNK9 block inactive, KCNQ1 act inactive, KCNK3 inh inactive, Kir21 block -0.67 and KCNQ1 block inactive.
Screening CC1CCCCC1NCC#CCOc1ccc(Cl)cc1 (centres undefined) returned hERG rescue -10.1, KCNK9 block inactive, KCNQ1 act inactive, KCNK3 inh inactive, Kir21 block -5.02* and KCNQ1 block inactive.
`Cc1cccc(C(=O)N/C(=C\c2ccco2)C(=O)N2CCCC2)c1` gave hERG rescue -11.1, KCNK9 block inactive, KCNQ1 act inactive, KCNK3 inh inactive, Kir21 block -1.28 and KCNQ1 block inactive.
`O=C(O)c1cccc(CSc2nc(-c3ccccc3)cc(C(F)(F)F)n2)c1` gave hERG rescue -17.5, KCNK9 block inactive, KCNQ1 act inactive, KCNK3 inh inactive, Kir21 block 0.09 and KCNQ1 block inactive.
CCOc1ccccc1Nc1ccnc2cc(Cl)ccc12 was read as hERG rescue -12.3, KCNK9 block inactive, KCNQ1 act inactive, KCNK3 inh inactive, Kir21 block 0.48 and KCNQ1 block inactive.
CC(C)(C)OC(=O)C[C@@H]1C/C=C\C[C@@H](CC(=O)N(CCO)Cc2ccccc2)C(=O)N[C@H](C(C)(C)C)COC1=O was read as KCNK3 inh inactive.
For O=C(COC(=O)CCCc1nc2ccccc2s1)NC(=O)NCc1ccco1 the results were hERG rescue 6.4*, KCNK9 block inactive, KCNQ1 act inactive, KCNK3 inh inactive, Kir21 block -0.06 and KCNQ1 block inactive.
`Fc1ccc(NC(=S)Nc2ccc(F)c(Cl)c2)cc1Cl` gave hERG rescue -33.7, KCNK9 block -6.7*, KCNQ1 act inactive, KCNK3 inh -9.17*, Kir21 block -5.43* and KCNQ1 block 13*.
Screening COc1ccc(C(=O)/C=C/c2cccc(OCc3ccccc3)c2)cc1CSCC(=O)O returned hERG rescue -33.3, KCNK9 block inactive, KCNQ1 act inactive, KCNK3 inh inactive, Kir21 block -6.23* and KCNQ1 block inactive.

Compound activity deposited in PubChem BioAssay by Johns Hopkins Ion Channel Center.
